Assay results from PMC8643159 (Drug Design, Development and Therapy, 2021).
Where two headings read alike, the source gives them in different places.

Legend:
CYP2C8 = settings: cited from earlier work
CYP3A4 = settings: cited from earlier work
[1] = format: in vivo; settings: beagle dogs
[2] = cited from earlier work
[3] = Stability of ripretinib in beagle dog plasma under four conditions; format: in vitro ADME; settings: room temperature, autosampler, freeze-thaw, frozen storage; 2.5, 100, 750 ng/mL
Method in brief: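 Dog plasma spiked with test compound at 2.5, 100 and 750 ng/mL, six replicates per level. Stability checked at room temperature, in frozen storage, through freeze-thaw, and as processed extracts in the autosampler. Samples taken with avapritinib IS through 1 mol/L NaOH and ethyl acetate extraction, dried under nitrogen, reconstituted in mobile phase; quantified by UPLC-MS/MS (C18, 0.1% formic acid/acetonitrile gradient).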

[4] = combined with itraconazole vs ripretinib alone
[5] = combined with voriconazole vs ripretinib alone
[6] = oral administration of 150 mg of ripretinib
[7] = single dose of ripretinib 150 mg, patients

## CCn1c(=O)c(-c2cc(NC(=O)Nc3ccccc3)c(F)cc2Br)cc2cnc(N)cc21 [DP-5439]
CYP2C8
  inhibition of CYP2C8: could inhibit

## CCC(C)n1ncn(-c2ccc(N3CCN(c4ccc(OCC5COC(Cn6cncn6)(c6ccc(Cl)cc6Cl)O5)cc4)CC3)cc2)c1=O (centres unmarked) [Itraconazole]
CYP3A4
  inhibition of CYP3A4: strong inhibitor

## CCn1c(=O)c(-c2cc(NC(=O)Nc3ccccc3)c(F)cc2Br)cc2cnc(NC)cc21 [Ripretinib]
[1]; [4]
  increase of AUC0→t of ripretinib: 36.35%
  increase of Cmax of ripretinib: 38.35%
[1]; [5]
  increase of AUC0→t of ripretinib: 25.52%
  increase of Cmax of ripretinib: 27.44%
CYP2C8
  inhibition of CYP2C8: could inhibit
[2]; [6]
  median time to reach Cmax: 4 h
  time to reach a steady state: 14 days
[2]; [7]
  mean AUC0-12h: 3773 ng·h/mL
  mean AUC0-24h: 6634 ng·h/mL
  mean Cmax: 502 ng/mL
[3]
  stability in plasma under four conditions: good stability

## C[C@@H](c1ncncc1F)[C@](O)(Cn1cncn1)c1ccc(F)cc1F [voriconazole]
CYP3A4
  inhibition of CYP3A4: moderate inhibitor
